Tested on: HCT116 cells
Assay: RNA-seq of nuclear RNA from HCT116 cells electroporated with peptide
Format: cell-based, human
Conditions: 10 μM Nutlin-3a, 3 h, versus DMSO
How it was run: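 HCT116 cells were trypsinized and electroporated with 0 or 10 μM peptide into antibiotic-free McCoy's 5A (serum-free in the second run). They then went to medium with 0.1% DMSO or 10 μM Nutlin-3a, plus 200 nM peptide in peptide wells, for 3 h at 37°C. Nuclei were isolated in 0.5% NP-40 lysis buffer, and nuclear RNA was TRIzol-extracted with extra phenol/chloroform cleanup.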

COc1ccc(C2=N[C@@H](c3ccc(Cl)cc3)[C@@H](c3ccc(Cl)cc3)N2C(=O)N2CCNC(=O)C2)c(OC(C)C)c1 [Nutlin-3a]
expression of p53 target genes: induced expression of p53 target genes
